Measurements taken from ChEMBL document CHEMBL1135725, “N-Aryl N'-hydroxyguanidines, a new class of NO-donors after selective oxidation by nitric oxide synthases: structure-activity relationship” (J Med Chem, 2002).

Columns and labels:
Type in all cases: functional
Settings in all cases: Mus musculus
[1] = substrate: N/C(=N/c1ccc(O)cc1)NO; test: (§1) Kinetic constant for NO formation during oxidation by NADPH and molecular Oxygen with NOS II
In short: (§2)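 Recombinant NOS II (E. coli-expressed, purified) assayed at 37 °C in 50 mM HEPES pH 7.4 with 1 mM NADPH, 100 μM BH4, 5 mM DTT, SOD and catalase (100 U/mL each), and 12-15 μM oxyhemoglobin. Substrate was varied from 5 μM to 2.5 mM. Enzyme level was set to keep oxyhemoglobin conversion below 30%. Kinetic constants come from the initial methemoglobin formation rate at 401 nm; three to four experiments.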

[2] = substrate: COc1ccc(NC(=N)NO)cc1; test: as §1; in short: as §2
[3] = substrate: Cc1ccc(NC(=N)NO)cc1; test: as §1; in short: as §2
[4] = substrate: N=C(NO)Nc1ccccc1; test: as §1; in short: as §2
[5] = substrate: N/C(=N/c1ccsc1)NO; test: as §1; in short: as §2
[6] = substrate: N/C(=N/c1ccc(F)cc1)NO; test: as §1; in short: as §2

B1: Nitric oxide synthase, inducible (Mus musculus), P29477 (protein)
chain: MACPWKFLFKVKSYQSDLKEEKDINNNVKKTPCAVLSPTIQDDPKSHQNGSPQLLTGTAQNVPESLDKLHVTSTRPQYVRIKNWGSGEILHDTLHHKATSDFTCKSKSCLGSIMNPKSLTRGPRDKPTPLEELLPHAIEFINQYYGSFKEAKIEEHLARLEAVTKEIETTGTYQLTLDELIFATKMAWRNAPRCIGRIQWSNLQVFDARNCSTAQEMFQHICRHILYATNNGNIRSAITVFPQRSDGKHDFRLWNSQLIRYAGYQMPDGTIRGDAATLEFTQLCIDLGWKPRYGRFDVLPLVLQADGQDPEVFEIPPDLVLEVTMEHPKYEWFQELGLKWYALPAVANMLLEVGGLEFPACPFNGWYMGTEIGVRDFCDTQRYNILEEVGRRMGLETHTLASLWKDRAVTEINVAVLHSFQKQNVTIMDHHTASESFMKHMQNEYRARGGCPADWIWLVPPVSGSITPVFHQEMLNYVLSPFYYYQIEPWKTHIWQNEKLRPRRREIRFRVLVKVVFFASMLMRKVMASRVRATVLFATETGKSEALARDLATLFSYAFNTKVVCMDQYKASTLEEEQLLLVVTSTFGNGDCPSNGQTLKKSLFMLRELNHTFRYAVFGLGSSMYPQFCAFAHDIDQKLSHLGASQLAPTGEGDELSGQEDAFRSWAVQTFRAACETFDVRSKHHIQIPKRFTSNATWEPQQYRLIQSPEPLDLNRALSSIHAKNVFTMRLKSQQNLQSEKSSRTTLLVQLTFEGSRGPSYLPGEHLGIFPGNQTALVQGILERVVDCPTPHQTVCLEVLDESGSYWVKDKRLPPCSLSQALTYFLDITTPPTQLQLHKLARFATDETDRQRLEALCQPSEYNDWKFSNNPTFLEVLEEFPSLHVPAAFLLSQLPILKPRYYSISSSQDHTPSEVHLTVAVVTYRTRDGQGPLHHGVCSTWIRNLKPQDPVPCFVRSVSGFQLPEDPSQPCILIGPGTGIAPFRSFWQQRLHDSQHKGLKGGRMSLVFGCRHPEEDHLYQEEMQEMVRKRVLFQVHTGYSRLPGKPKVYVQDILQKQLANEVLSVLHGEQGHLYICGDVRMARDVATTLKKLVATKLNLSEEQVEDYFFQLKSQKRYHEDIFGAVFSYGAKKGSALEEPKATRL
Km [1]: 425 µM
Km [2]: 2600 µM
Km [3]: 1100 µM
Km [4]: 270 µM
Km [5]: 25 µM
Km [6]: 300 µM
